# Measurements: ChEMBL document CHEMBL1121475, “Inhibitors of indoleethylamine N-methyltransferase. Derivatives of 3-methyl-2-thiazolidinimine. In vitro, in vivo, and metabolic studies” (J Med Chem, 1980)
# What was measured:
# [1] = (§1) Dose that causes approximately 50% lethality in mice, when given perorally; type: ADME, organism-based; conditions: mouse, in vivo, po
# Outline: (§2)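 Mice in groups of one to three were dosed orally. Deaths were scored on day 7 after dosing, and the LD50 was obtained by graphical interpolation.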
# [2] = (§3) Dose that causes approximately 50% lethality in mice, when given intravenously; type: ADME, organism-based; conditions: mouse, in vivo, iv
# [3] = target: Indolethylamine N-methyltransferase (Homo sapiens) (UniProt O95050); assay: In vitro evaluation of Indoleethylamine-N-methyltransferase in human lung preparations for the ability to inhibit conversion of N-methyltryptamine (NMT) to N,N-dimethyltryptamine (DMT) at dose 25 ug/mL; type: tissue-based
# Indolethylamine N-methyltransferase (Homo sapiens), sequence (O95050 whole entry): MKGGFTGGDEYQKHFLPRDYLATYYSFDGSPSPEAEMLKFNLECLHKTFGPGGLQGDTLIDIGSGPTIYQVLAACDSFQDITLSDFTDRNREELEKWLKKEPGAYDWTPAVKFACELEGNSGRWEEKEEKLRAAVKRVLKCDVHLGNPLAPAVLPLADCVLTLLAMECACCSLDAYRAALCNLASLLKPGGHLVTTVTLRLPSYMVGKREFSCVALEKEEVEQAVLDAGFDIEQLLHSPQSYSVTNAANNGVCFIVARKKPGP
# Outline: (§4)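 Human lung INMT was taken from the 50000g supernatant, cut with 40-60% ammonium sulfate, dialysed and purified on Sephadex G-150. The reaction contained 0.007 M N-methyltryptamine stock, S-[methyl-14C]adenosylmethionine and potassium phosphate, pH 7.9, in 0.105 mL, run 90 min at 37 °C. It was stopped with borate at pH 10. [14C]DMT was extracted into isoamyl alcohol and counted by scintillation.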
# [4] = system: Indolethylamine N-methyltransferase (Oryctolagus cuniculus); assay: Compound tested for specific activity against rabbit lung Indoleethylamine-N-methyltransferase at oral dose of 20 mg/kg
# [5] = system: Indolethylamine N-methyltransferase (Oryctolagus cuniculus); assay: Compound tested for specific activity against rabbit lung Indoleethylamine-N-methyltransferase at intravenous dose of 10 mg/kg
# [6] = system: Indolethylamine N-methyltransferase (Oryctolagus cuniculus); assay: In vivo evaluation of inhibitory activity against rabbit lung Indoleethylamine-N-methyltransferase at intravenous dose 10 mg/kg *(p<0.02)
# [7] = target: Indolethylamine N-methyltransferase (Homo sapiens) (UniProt O95050); assay: In vitro evaluation of Indoleethylamine-N-methyltransferase in human lung preparations for the ability to inhibit conversion of N-methyltryptamine (NMT) to N,N-dimethyltryptamine (DMT) at dose 2.5 ug/mL; type: tissue-based; outline: as §4
# [8] = Dose that causes approximately 50% lethality in mice, when given intraperitoneally; type: ADME, organism-based; conditions: mouse, in vivo, ip
# [9] = system: Indolethylamine N-methyltransferase (Oryctolagus cuniculus); assay: Compound tested for inhibitory activity against rabbit lung Indoleethylamine-N-methyltransferase at oral dose 25 mg/kg
# [10] = system: Indolethylamine N-methyltransferase (Oryctolagus cuniculus); assay: In vivo evaluation of specific activity against rabbit lung Indoleethylamine-N-methyltransferase at oral dose of 25 mg/kg
# [11] = system: Indolethylamine N-methyltransferase (Oryctolagus cuniculus); assay: Compound tested for inhibitory activity against rabbit lung Indoleethylamine-N-methyltransferase at 4 mg/kg intravenously
# [12] = system: Indolethylamine N-methyltransferase (Oryctolagus cuniculus); assay: In vivo evaluation of specific activity against rabbit lung Indoleethylamine-N-methyltransferase at intravenous dose of 4 mg/kgmade acidic to pH 2 with dil. HCl
# [13] = system: Oryctolagus cuniculus; assay: 25 mg/kg of [14C]- radiolabeled compound was orally (gavage) injected in rabbit, and radioactivity content in feces was estimated (total); type: ADME, organism-based; conditions: in vivo, po
# Outline: (§5)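 Male New Zealand white rabbit (825 g) dosed by gavage at 25 mg/kg. The dosing solution was [14C]-labelled plus unlabelled drug in distilled water, 2 mg free base/mL, specific activity 1183 dpm/μg. Urine collected at 6, 24, 48 and 72 h and feces at 24, 48 and 72 h. Radioactivity is expressed as % of administered dose.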
# [14] = system: Oryctolagus cuniculus; assay: 25 mg/kg of [14C]- radiolabeled compound was orally (gavage) injected in rabbit, and radioactivity content in feces was estimated at 0-24 h; type: ADME, organism-based; conditions: in vivo, po; outline: as §5
# [15] = system: Oryctolagus cuniculus; assay: 25 mg/kg of [14C]- radiolabeled compound was orally (gavage) injected in rabbit, and radioactivity content in feces was estimated at 24-48 h; type: ADME, organism-based; conditions: in vivo, po; outline: as §5
# [16] = system: Oryctolagus cuniculus; assay: 25 mg/kg of [14C]- radiolabeled compound was orally (gavage) injected in rabbit, and radioactivity content in feces was estimated at 48-72 h; type: ADME, organism-based; conditions: in vivo, po; outline: as §5
# [17] = system: Oryctolagus cuniculus; assay: 25 mg/kg of [14C]- radiolabeled compound was perorally injected in rabbit, and radioactivity content in urine was estimated (total); type: ADME, organism-based; conditions: in vivo, po; outline: as §5
# [18] = system: Oryctolagus cuniculus; assay: 25 mg/kg of [14C]- radiolabeled compound was perorally injected in rabbit, and radioactivity content in urine was estimated at 0-6 h; type: ADME, organism-based; conditions: in vivo, po; outline: as §5
# [19] = system: Oryctolagus cuniculus; assay: 25 mg/kg of [14C]- radiolabeled compound was perorally injected in rabbit, and radioactivity content in urine was estimated at 24-48 h; type: ADME, organism-based; conditions: in vivo, po; outline: as §5
# [20] = system: Oryctolagus cuniculus; assay: 25 mg/kg of [14C]- radiolabeled compound was perorally injected in rabbit, and radioactivity content in urine was estimated at 48-72 h; type: ADME, organism-based; conditions: in vivo, po; outline: as §5
# [21] = system: Oryctolagus cuniculus; assay: 25 mg/kg of [14C]- radiolabeled compound was perorally injected in rabbit, and radioactivity content in urine was estimated at 6-24 h; type: ADME, organism-based; conditions: in vivo, po; outline: as §5
# [22] = system: Oryctolagus cuniculus; assay: 10 mg/kg of [14C]- radiolabeled compound was intravenously […] injected in rabbit, and radioactivity content in feces was estimated (total); type: ADME, organism-based; conditions: in vivo, iv
# Outline: (§6)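 Male New Zealand white rabbit (825 g), [14C]-labelled drug given intravenously at 10 mg/kg. Urine collected at 6, 24, 48 and 72 h and feces at 24, 48 and 72 h post-dose. Radioactivity is counted and expressed as % of administered dose.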
# [23] = system: Oryctolagus cuniculus; assay: 10 mg/kg of [14C]- radiolabeled compound was intravenously […] injected in rabbit, and radioactivity content in feces was estimated at 0-24 h; type: ADME, organism-based; conditions: in vivo, iv; outline: as §6
# [24] = system: Oryctolagus cuniculus; assay: 10 mg/kg of [14C]- radiolabeled compound was intravenously […] injected in rabbit, and radioactivity content in feces was estimated at 24-48 h; type: ADME, organism-based; conditions: in vivo, iv; outline: as §6
# [25] = system: Oryctolagus cuniculus; assay: 10 mg/kg of [14C]- radiolabeled compound was intravenously injected in rabbit, and radioactivity content in urine was estimated (total); type: ADME, organism-based; conditions: in vivo, iv; outline: as §6
# [26] = system: Oryctolagus cuniculus; assay: 10 mg/kg of [14C]- radiolabeled compound was intravenously injected in rabbit, and radioactivity content in urine was estimated at 0-6 h; type: ADME, organism-based; conditions: in vivo, iv; outline: as §6
# [27] = system: Oryctolagus cuniculus; assay: 10 mg/kg of [14C]- radiolabeled compound was intravenously injected in rabbit, and radioactivity content in urine was estimated at 24-48 h; type: ADME, organism-based; conditions: in vivo, iv; outline: as §6
# [28] = system: Oryctolagus cuniculus; assay: 10 mg/kg of [14C]- radiolabeled compound was intravenously injected in rabbit, and radioactivity content in urine was estimated at 48-72 h; type: ADME, organism-based; conditions: in vivo, iv; outline: as §6
# [29] = system: Oryctolagus cuniculus; assay: 10 mg/kg of [14C]- radiolabeled compound was intravenously injected in rabbit, and radioactivity content in urine was estimated at 6-24 h; type: ADME, organism-based; conditions: in vivo, iv; outline: as §6
# [30] = system: Mus musculus; assay: as §3; type: functional; conditions: iv
# [31] = organism: Mus musculus; assay: as §1; type: functional; conditions: po; outline: as §2
# [32] = system: Oryctolagus cuniculus; assay: 10 mg/kg of [14C]- radiolabeled compound was intravenously […] injected in rabbit, and radioactivity content in feces was estimated at 48-72 h; type: ADME, organism-based; conditions: in vivo, iv; outline: as §6
# [33] = system: Indolethylamine N-methyltransferase (Oryctolagus cuniculus); assay: Compound tested for inhibitory activity against rabbit lung Indoleethylamine-N-methyltransferase at oral dose 25 mg/kg *(p<0.026)
# [34] = system: Indolethylamine N-methyltransferase (Oryctolagus cuniculus); assay: Compound tested for inhibitory activity against rabbit lung Indoleethylamine-N-methyltransferase at intravenous dose 4 mg/kg *(p<0.027)
# [35] = system: Indolethylamine N-methyltransferase (Oryctolagus cuniculus); assay: In vivo evaluation of specific activity against rabbit lung Indoleethylamine-N-methyltransferase at intravenous dose of 4 mg/kg
# [36] = system: Indolethylamine N-methyltransferase (Oryctolagus cuniculus); assay: Compound tested for inhibitory activity against rabbit lung Indoleethylamine-N-methyltransferase at intravenous dose 4 mg/kg *(p<0.008
Structure (SMILES),LD50 [1] [mg/kg],LD50 [2] [mg/kg],inhibition [3] [%],inhibition [7] [%],Specific activity [10] [dpm],other results
CN1CCS/C1=N\CNC(=O)c1ccccc1,534,122,–,–,–,–
CN1CCS/C1=N\C(=O)CCC(=O)O,> 8,1280,20,–,–,Specific activity [4]: 34000 dpm; inhibition [4]: 11.4%; Specific activity [5]: 36100 dpm; inhibition [5]: 35.8%
CN1CCS/C1=N\C(=O)OC(C)(C)C,306,68,6,–,–,–
CC(=O)N[C@@H](Cc1ccccc1)C(=O)/N=C1\SCCN1C,–,–,–,–,–,inhibition [6]: 84.7%
CC(=O)CC(=O)/N=C1\SCCN1C,–,–,51,24,–,–
CCNC(=O)/N=C1\SCCN1C,203,1110,0,–,–,–
CN1CCS/C1=N\C(=O)/N=C1\SCCN1C,2000,–,0,–,61200,LD50 [8]: 1140 mg/kg; inhibition [9]: 31.9%
CC(=O)NCC(=O)/N=C1\SCCN1C,936,408,51,24,11600,inhibition [9]: 84.9%; inhibition [11]: 60.6%; Specific activity [12]: 33200 dpm
CN1CCS/C1=N\C(=O)CN,4670,549,54,11,–,–
CN1CCSC1=N,–,–,–,–,–,Dose excreted [13]: 3.9%; Dose excreted [14]: 3.2%; Dose excreted [15]: 0.6%; Dose excreted [16]: 0.1%; Dose excreted [17]: 89.7%; Dose excreted [18]: 46.4%; Dose excreted [19]: 2.9%; Dose excreted [20]: 1.6%; Dose excreted [21]: 38.8%; Dose excreted [22]: 4.3%; Dose excreted [23]: 3.1%; Dose excreted [24]: 0.9%; Dose excreted [25]: 82.8%; Dose excreted [26]: 46.5%; Dose excreted [27]: 5.3%; Dose excreted [28]: 3.3%; Dose excreted [29]: 27.7%; LD50 [30]: 118 mg/kg; LD50 [31]: 432 mg/kg; Dose excreted [32]: 0.3%
CN1CCS/C1=N\S(=O)(=O)[O-].[Na+],> 5,> 2.5,–,–,–,–
CN1CCS/C1=N\C(=O)c1cccnc1,570,279,5,0,18400,inhibition [33]: 76.2%; inhibition [34]: 37.8%
CC(=O)NC(Cc1ccccc1)C(=O)/N=C1\SCCN1C (configuration not stated),173,–,23,8,24100,LD50 [8]: > 2000 mg/kg; inhibition [9]: 69%; Specific activity [35]: 60000 dpm; inhibition [36]: 28.9%
